# Measurements from ChEMBL document CHEMBL1156470, “Inhibition of the activation of multiple serine proteases with a cathepsin C inhibitor requires sustained exposure to prevent pro-enzyme processing” (J Biol Chem, 2007).
# The source made the active and inactive calls. The rule behind the calls is not given here. Residues, ends and D or L forms follow the SMILES beside them. *: point of attachment. CHN2 = [N-]=[N+]=C*
# Columns and labels:
# Dipeptidyl peptidase 1 [1] = target: T1, Dipeptidyl peptidase 1 (Homo sapiens, UniProt P53634); assay: Inhibition of cathepsin C in human U937 cells at 1 uM after 24 hrs; assay type: cell-based; settings: U-937
# How it was run: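 U937 at 0.4×10^6 cells/ml exposed 24 h to compound (final Me₂SO 0.5%), washed, lysed in 25 mM MES pH 6.0, 50 mM NaCl, 5 mM DTT, 0.2% NP-40. Protein-normalised lysate diluted 1:10 and assayed with 50 μM Gly-Arg-AMC (twice Km) at room temperature. Residual cathepsin C activity.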
# U-937 = assay: Cytotoxicity against human U937 cells at 1 uM after 72 hrs annexin-V propidium iodide method; assay type: functional
# How it was run: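 U937 plated at 0.4×10^6 cells/ml, compound in Me₂SO (final 0.5%). Cells harvested and re-seeded every 24 h in medium with freshly added inhibitor, for 72 h. Viability by annexin V-FITC/propidium iodide two-colour flow cytometry; cells negative for both stains counted viable.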
# Procathepsin L = Procathepsin L (Homo sapiens, UniProt P07711); assay: Inhibition of human recombinant cathepsin L after 10 mins
# Neutrophil elastase [2] = target: T2, Neutrophil elastase (Mus musculus, UniProt Q3UP87); assay: Inhibition of neutrophil elastase activation in beta-estradiol differentiated mouse EcoM-G cells after 24 hrs; assay type: cell-based
# T2 sequence (Q3UP87 whole entry): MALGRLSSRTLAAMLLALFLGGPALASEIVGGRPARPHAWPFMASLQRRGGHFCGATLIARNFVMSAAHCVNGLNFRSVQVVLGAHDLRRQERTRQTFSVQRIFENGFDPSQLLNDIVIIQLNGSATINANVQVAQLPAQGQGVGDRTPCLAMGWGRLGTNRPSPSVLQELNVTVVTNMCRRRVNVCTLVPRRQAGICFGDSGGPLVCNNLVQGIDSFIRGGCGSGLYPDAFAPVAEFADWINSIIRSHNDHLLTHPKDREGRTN
# How it was run: (§1)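 EcoM-G cells (cultures <3 months old) washed and seeded at 0.5×10^6 cells/ml without β-estradiol. After 24 h, compound added in Me₂SO (final 0.5%), then cells differentiated a further 24 h, harvested and lysed. NE assayed with 400 μM MeOSuc-AAPV-AMC, CG with 1 mM Suc-AAPF-pNA (405 nm, 5 min), Pr-3 with 10 μM internally quenched substrate (ex 328/em 393 nm), all from the same lysates. IC50 from four-parameter Hill fit.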
# Dipeptidyl peptidase 1 [3] = target: T1, Dipeptidyl peptidase 1; assay: Inhibition of human recombinant cathepsin C after 10 mins
# How it was run: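 Recombinant human cathepsin C at 1 nM in 25 mM MES pH 6.0, 50 mM NaCl, 5 mM DTT, with 50 μM Gly-Arg-AMC (twice Km). Enzyme preincubated with inhibitor 10 min, then substrate added, at room temperature. Fluorogenic AMC release.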
# Cathepsin G [4] = target: T3, Cathepsin G (Homo sapiens, UniProt P08311); assay: Blockade of cathepsin G processing in human U937 cells by densitometry; assay type: cell-based, U-937
# T3 sequence (P08311 whole entry): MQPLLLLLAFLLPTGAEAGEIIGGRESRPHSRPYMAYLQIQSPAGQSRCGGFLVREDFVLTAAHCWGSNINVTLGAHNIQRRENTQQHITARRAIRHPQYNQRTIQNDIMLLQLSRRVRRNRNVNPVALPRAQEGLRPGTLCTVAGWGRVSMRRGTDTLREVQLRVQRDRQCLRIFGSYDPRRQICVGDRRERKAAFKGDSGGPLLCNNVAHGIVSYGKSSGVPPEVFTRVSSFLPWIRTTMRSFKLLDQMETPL
# How it was run: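 U937 cells washed, plated at 2×10^6 cells/ml in methionine/glutamine-free RPMI, inhibitor or 0.5% Me₂SO added during 30 min starvation, pulsed with [³⁵S]methionine (10 μCi/ml) 30 min, re-seeded in complete medium with inhibitor and chased 3 h. Lysates bound to aprotinin-agarose 1 h at room temperature, SDS-PAGE and fluorography. CG band quantitated by densitometry as % inhibition vs vehicle.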
# Cathepsin G [5] = target: T4, Cathepsin G (Mus musculus, UniProt P28293); assay: Inhibition of cathepsin G activation in beta-estradiol differentiated mouse EcoM-G cells after 24 hrs; assay type: cell-based; how it was run: as §1
# T4 sequence (P28293 whole entry): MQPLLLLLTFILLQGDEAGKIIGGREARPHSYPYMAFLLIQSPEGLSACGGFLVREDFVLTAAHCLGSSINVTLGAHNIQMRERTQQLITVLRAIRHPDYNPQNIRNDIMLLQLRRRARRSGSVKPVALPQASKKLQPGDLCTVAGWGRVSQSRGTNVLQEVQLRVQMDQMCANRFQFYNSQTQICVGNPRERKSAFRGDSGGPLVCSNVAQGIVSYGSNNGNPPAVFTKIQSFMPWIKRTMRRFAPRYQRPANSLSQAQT
# Pro-cathepsin H = target: T5, Pro-cathepsin H (Homo sapiens, UniProt P09668); assay: Inhibition of human recombinant cathepsin H after 10 mins
# T5 sequence (P09668 whole entry): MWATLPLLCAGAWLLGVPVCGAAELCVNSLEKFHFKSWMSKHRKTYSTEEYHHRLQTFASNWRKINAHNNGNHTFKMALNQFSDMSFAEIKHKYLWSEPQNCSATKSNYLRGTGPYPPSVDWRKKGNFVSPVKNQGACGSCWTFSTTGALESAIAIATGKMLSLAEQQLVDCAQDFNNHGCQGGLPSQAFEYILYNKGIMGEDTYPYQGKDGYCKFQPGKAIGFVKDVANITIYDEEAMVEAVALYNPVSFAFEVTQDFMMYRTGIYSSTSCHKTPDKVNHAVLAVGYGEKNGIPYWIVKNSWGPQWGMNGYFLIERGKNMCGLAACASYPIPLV
# Cathepsin B = Cathepsin B (Homo sapiens, UniProt P07858); assay: Inhibition of human recombinant cathepsin B after 10 mins
# Cathepsin S = Cathepsin S (Homo sapiens, UniProt P25774); assay: Inhibition of human recombinant cathepsin S after 10 mins
# Neutrophil elastase [6] = target: T6, Neutrophil elastase (Homo sapiens, UniProt P08246); assay: Blockade of neutrophil elastase processing in human U937 cells after 7 days by fluorogenic substrate cleavage assay; assay type: cell-based, U-937
# T6 sequence (P08246 whole entry): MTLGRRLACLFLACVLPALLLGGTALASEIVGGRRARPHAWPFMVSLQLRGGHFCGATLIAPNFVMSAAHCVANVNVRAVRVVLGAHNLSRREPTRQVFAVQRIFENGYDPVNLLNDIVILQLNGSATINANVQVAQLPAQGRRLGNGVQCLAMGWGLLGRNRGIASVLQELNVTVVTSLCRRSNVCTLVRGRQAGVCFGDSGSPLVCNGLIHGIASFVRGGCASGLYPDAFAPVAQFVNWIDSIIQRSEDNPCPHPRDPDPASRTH
# How it was run: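 U937 seeded at 1×10^5 cells/ml with vehicle or inhibitor, passaged and diluted 10-fold into fresh medium with compound on days 3 and 5, harvested day 7. Cells washed and lysed in 20 mM Tris pH 7.5, 100 mM NaCl, 0.2% NP-40. NE rate measured with 400 μM MeOSuc-AAPV-AMC (ex 370/em 450 nm, 10 min). % inhibition vs vehicle, four wells per point.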
# Myeloblastin = target: T7, Myeloblastin (Mus musculus, UniProt Q61096); assay: Inhibition of proteinase-3 activation in beta-estradiol differentiated mouse EcoM-G cells after 24 hrs; assay type: cell-based; how it was run: as §1
# T7 sequence (Q61096 whole entry): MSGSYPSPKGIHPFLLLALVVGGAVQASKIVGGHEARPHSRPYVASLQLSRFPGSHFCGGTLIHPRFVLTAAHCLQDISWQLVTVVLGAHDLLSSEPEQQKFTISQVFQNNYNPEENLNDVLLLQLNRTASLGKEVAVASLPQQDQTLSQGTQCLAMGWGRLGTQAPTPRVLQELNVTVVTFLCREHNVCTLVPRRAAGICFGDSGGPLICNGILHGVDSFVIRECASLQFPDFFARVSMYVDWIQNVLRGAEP
# [7] = target: T8, Cathepsin G (Homo sapiens) (UniProt P08311); assay: Inhibition of human U937 cellular [35S]methionine-labeled cathepsin G binding to aprotinin by aprotinin-agarose silver-stained SDS-PAGE method; assay type: cell-based; settings: U-937, in the assay text read “SDS-PAGE fluorography” for “silver-stained SDS-PAGE”
# T8 sequence (whole entry): T3 sequence (P08311 whole entry)
# [8] = target: Neutrophil elastase (Mus musculus) (UniProt Q3UP87); assay: Inhibition of neutrophil elastase in mouse EcoM-G cells
# Cathepsin G [9] = target: T3, Cathepsin G; assay: Inhibition of cathepsin G in human U937 cells; assay type: cell-based, U-937
# T1 sequence (P53634 25-134 limits assumed): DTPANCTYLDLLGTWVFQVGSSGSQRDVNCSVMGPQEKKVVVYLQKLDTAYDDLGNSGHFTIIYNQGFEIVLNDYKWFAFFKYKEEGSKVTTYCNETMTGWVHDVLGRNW
# T1 sequence (P53634 231-394 limits assumed): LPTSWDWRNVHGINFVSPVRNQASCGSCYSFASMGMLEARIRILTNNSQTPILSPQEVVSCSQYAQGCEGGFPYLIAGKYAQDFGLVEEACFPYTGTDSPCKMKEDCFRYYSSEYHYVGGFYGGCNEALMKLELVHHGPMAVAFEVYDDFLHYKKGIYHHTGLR
# T1 sequence (P53634 395-463 limits assumed): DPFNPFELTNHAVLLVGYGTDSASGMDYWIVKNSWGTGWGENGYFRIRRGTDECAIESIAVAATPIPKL
# Sequence of Cathepsin S (P25774 whole entry): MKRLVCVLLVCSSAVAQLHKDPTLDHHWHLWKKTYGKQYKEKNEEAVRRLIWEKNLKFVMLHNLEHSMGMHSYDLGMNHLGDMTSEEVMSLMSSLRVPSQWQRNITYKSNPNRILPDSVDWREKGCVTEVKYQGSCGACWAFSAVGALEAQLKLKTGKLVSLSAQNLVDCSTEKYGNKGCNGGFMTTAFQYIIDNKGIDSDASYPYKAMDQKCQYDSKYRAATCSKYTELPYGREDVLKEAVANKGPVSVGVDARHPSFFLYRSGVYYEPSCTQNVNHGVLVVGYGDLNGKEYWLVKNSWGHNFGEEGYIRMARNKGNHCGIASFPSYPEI
# Sequence of Procathepsin L (P07711 whole entry): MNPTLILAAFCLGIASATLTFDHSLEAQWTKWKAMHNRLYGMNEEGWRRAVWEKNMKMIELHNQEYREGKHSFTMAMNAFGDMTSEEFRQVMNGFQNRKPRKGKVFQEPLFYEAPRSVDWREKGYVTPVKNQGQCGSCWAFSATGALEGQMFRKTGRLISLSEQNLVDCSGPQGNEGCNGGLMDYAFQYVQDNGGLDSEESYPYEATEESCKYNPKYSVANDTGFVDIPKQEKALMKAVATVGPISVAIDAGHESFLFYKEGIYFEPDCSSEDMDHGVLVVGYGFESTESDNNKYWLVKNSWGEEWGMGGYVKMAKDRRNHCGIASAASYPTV
inhibition (Dipeptidyl peptidase 1 [1]) [%],IC50 (Procathepsin L) [µM],IC50 (Neutrophil elastase [2]) [µM],IC50 (Dipeptidyl peptidase 1 [3]) [µM],IC50 (Cathepsin G [4]) [µM],IC50 (Cathepsin G [5]) [µM],IC50 (Pro-cathepsin H) [µM],IC50 (Cathepsin B) [µM],IC50 (Cathepsin S) [µM],IC50 (Neutrophil elastase [6]) [µM],IC50 (Myeloblastin) [µM],Activity [7],IC50 [8] [µM],IC50 (Cathepsin G [9]) [µM],Structure (SMILES),Activity (U-937) [%]
,0.56,5.49,> 0.22,1.2,17.6,,> 3,1.6,1.9,4.55,,,,N#C[C@]1(NC(=O)[C@@H](N)Cc2ccccc2F)C[C@H]1c1ccccc1,
,0.09,> 50,,,> 50,,0.04,0.47,,,,,,Cc1cc(C)cc(CC(NC(=O)C(c2ccccc2)c2ccccc2)C(=O)NCC#N)c1 (stereo not drawn),
,,> 10,,1.1,> 10,,,,,> 10,,,,CCOC(=O)[C@H]1O[C@@H]1C(=O)N[C@@H](CC(C)C)C(=O)NCCC(C)C [ALOXISTATIN],
,,,,,,,,,,,inactive,,,CCC[C@@H](NC(=O)N1C(=O)C(CC)(CC)[C@@H]1Oc1ccc(C(=O)N2CCN(C)CC2)cc1)c1ccc2c(c1)OCO2,

# The next lines start with the molecule.
Structure (SMILES),inhibition (Dipeptidyl peptidase 1 [1]) [%],IC50 (Procathepsin L) [µM],IC50 (Neutrophil elastase [2]) [µM],IC50 (Dipeptidyl peptidase 1 [3]) [µM],IC50 (Cathepsin G [4]) [µM],IC50 (Cathepsin G [5]) [µM],IC50 (Pro-cathepsin H) [µM],IC50 (Cathepsin B) [µM],IC50 (Cathepsin S) [µM],IC50 (Neutrophil elastase [6]) [µM],IC50 (Myeloblastin) [µM],Activity [7],IC50 [8] [µM],IC50 (Cathepsin G [9]) [µM],Activity (U-937) [%]
[N-]=[N+]=CC(=O)[C@H](Cc1ccccc1)NC(=O)CN (H-Gly-Phe-CHN2),100,,,,,,,,,,,,,,32
CS(=O)(=O)C[C@H](N[C@@H](c1ccc(Br)cc1)C(F)(F)F)C(=O)NC1(C#N)CC1,,0.43,> 50,> 10,> 50,> 50,> 50,0.28,0.01,,,,,,
C[C@H](N)C(=O)N[C@@H](Cc1ccc(I)cc1)C(=O)C=[N+]=[N-],99.6,,,,,,,,,,,Active,,,32
N#C[C@@]1(NC(=O)C(N)Cc2sccc2F)C[C@@H]1c1ccccc1 (stereo partly drawn),,15.5,0.15,,0.09,0.69,> 50,> 50,33.4,0.17,0.15,,> 10,> 10,
